High-throughput results: PubChem, several laboratories
CSC inhib: cancer stem cell inhibition; inhibition, % at 7.5 µM; cancer stem cell-like cells viability, luminescence; AID 2717; 300,000 compounds, 1.1% hits; in the data active = inhibition above about 75%; inconclusive = no clear call, values can overlap the other calls; tested in HMLE shEcad cells
T cruzi repl: T. cruzi replication inhibition; T. cruzi beta-gal in NIH3T3, luminescence, 90 h; inhibition, % (no concentration beside the values); 300,000 compounds, 1.4% hits;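 active = mean inhibition across valid replicates above about 55%, limit read from the data; inconclusive = mean below that limit but half or more replicates reach it; inactive = mean below it, under half of replicates reach it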;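 also: signal also drops with host cell toxicity which is not excluded here; 0% = plate median of DMSO wells and 100% = zero luminescence signal; higher percent means less beta-gal luminescence so fewer parasites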
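System: NIH/3T3 fibroblasts plus reporter T. cruzi. Medium: DMEM plus 2% FBS. Probe or stimulus: 5000 reporter trypomastigotes per well. Compound: single 50 nL compound addition per well in DMSO. Incubation: co-culture of at least 90 h after 3 h attachment. Detection: GalScreen β-gal luminescence, detergent lysis, 60 min. Evaluation: parasite load inhibition, %.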
Beta cell apopt: blocks beta cell apoptosis; 300,000 compounds, 0.8% hits; protection from apoptosis, % (concentration not given with the values); AID 435005; INS-1E cytokine-induced death, ATP luminescence, 48 h; percent of positive-control rescue, neutral wells zero;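 active = Every replicate reaches about 75%, or at least half do and their mean reaches it too, limit read from the data; inconclusive = At least half of replicates reach the limit but their mean does not; inactive = Under half of replicates reach the limit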;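 also: 0% = cytokine-treated negative control wells and 100% = positive control rescue; higher means more ATP so stronger rescue from cytokine killing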
Calb FLC: affects C. albicans growth with fluconazole; growth inhibition, % (concentration not given with the values); C. albicans CaCi-2 (fluconazole-resistant clinical isolate) + fluconazole, Alamar Blue growth, 48 h; 300,000 compounds, 0.57% hits;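 active = growth inhibition above about 58% in most replicates, limit read from the data, passing the limit was not always enough; inconclusive = exactly half the replicates above a set limit; inactive = most replicates below a set limit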;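 also: all wells also contain fluconazole at 8 µg/ml as a sub-toxic cotreatment; 0% = median of DMSO wells and 100% = median of geldanamycin control wells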
SKKanGAS inh: SKKanGAS growth inhibition | S. pyogenes SKKanGAS, kanamycin growth, BacTiter-Glo, 6 h | 300,000 compounds, 1.3% hits | inhibition, % at 7.5 µM;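 active = mean replicate score, as percent of positive control median, at least 50; inconclusive = mean below 50 but one replicate at or above 50; inactive = mean and every replicate below 50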;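 also: strain carries kanamycin resistance gene driven by streptokinase promoter and grows in 40 µg/ml kanamycin; loss of luminescence reflects streptokinase promoter inhibition or plain growth inhibition; 0% = median of DMSO wells and 100% = positive control at its reference dose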
Mdm2 MdmX PPI: inhibitors of human Mdm2/MdmX interaction. inhibition, % at 8 µM. 330,000 compounds, 3% hits. SaOS-2 split-luciferase Mdm2/MdmX complementation, luminescence. O15151+Q00987;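 active = inhibition of at least 50% at 8 µM in the primary screen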
Target sequence (O15151 whole entry, looked up): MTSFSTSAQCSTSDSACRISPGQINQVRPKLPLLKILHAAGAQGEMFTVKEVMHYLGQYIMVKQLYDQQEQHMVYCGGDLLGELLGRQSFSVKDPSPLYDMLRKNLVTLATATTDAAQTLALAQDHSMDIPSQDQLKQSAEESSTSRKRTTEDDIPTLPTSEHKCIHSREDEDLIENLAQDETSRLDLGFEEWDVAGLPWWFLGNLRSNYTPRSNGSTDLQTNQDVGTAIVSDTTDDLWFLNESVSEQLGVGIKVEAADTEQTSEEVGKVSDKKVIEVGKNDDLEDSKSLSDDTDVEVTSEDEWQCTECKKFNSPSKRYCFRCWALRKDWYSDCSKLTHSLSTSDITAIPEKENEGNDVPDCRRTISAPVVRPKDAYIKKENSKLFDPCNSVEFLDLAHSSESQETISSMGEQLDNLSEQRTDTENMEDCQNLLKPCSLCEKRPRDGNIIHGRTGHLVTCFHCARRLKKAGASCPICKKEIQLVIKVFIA
Target sequence (Q00987 whole entry, looked up): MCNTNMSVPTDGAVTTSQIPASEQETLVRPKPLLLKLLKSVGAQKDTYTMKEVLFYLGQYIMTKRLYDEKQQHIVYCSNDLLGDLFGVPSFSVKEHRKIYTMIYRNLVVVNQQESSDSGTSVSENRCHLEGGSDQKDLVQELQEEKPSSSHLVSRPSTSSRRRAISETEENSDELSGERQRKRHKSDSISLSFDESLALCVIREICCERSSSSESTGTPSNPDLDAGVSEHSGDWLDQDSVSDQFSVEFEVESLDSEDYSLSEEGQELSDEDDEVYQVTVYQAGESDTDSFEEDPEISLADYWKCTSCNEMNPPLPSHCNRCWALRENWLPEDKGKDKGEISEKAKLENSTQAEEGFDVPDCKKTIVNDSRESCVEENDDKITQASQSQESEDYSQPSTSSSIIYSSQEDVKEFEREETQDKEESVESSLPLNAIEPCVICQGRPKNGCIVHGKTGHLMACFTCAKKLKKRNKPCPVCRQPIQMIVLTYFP
Mdm2-MdmX conf: human Mdm2/MdmX binding inhibition, confirmed; shares compounds with Mdm2 MdmX PPI; luminescent assay; inhibition, % at 8 µM; 10,000 compounds, 55% hits; in the data active = inhibition above about 40%
Full FLuc ctr: full-length luciferase inhibition in Mdm2/MdmX counter-screen; shares compounds with Mdm2 MdmX PPI; SaOS-2 full-length luciferase counterscreen, luminescence; inhibition, % at 8 µM; 6,200 compounds, 77% hits; AID 504607;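 active = mean inhibition at 8 µM reaching about 37%, which flags the compound as non-specific, limit read from the data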;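 also: p53-null SaOS-2 cells with luciferase driven by a doxycycline-inducible promoter; compound on cells about two nights before reading with doxycycline added after day one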
Numbers without * were called inactive; ? = inconclusive; / = no result shown. Compounds with a hit are over-represented: about 5.7% of the library has one in this group of screens.

SMILES	CSC inhib	T cruzi repl	Beta cell apopt	Calb FLC	SKKanGAS inh	Mdm2 MdmX PPI	Mdm2-MdmX conf	others
CCn1c2ccccc2c2cc(CNCc3ccc(OC)cc3OC)ccc21	-1	48	9	?	16	100*	60*	Full FLuc ctr=54*
Cc1ccc(S(=O)(=O)Nc2ccc3c(c2)C(=O)N([C@H](C)CO)C[C@H](C)[C@@H](CN(C)Cc2ccc(-c4ccccc4)cc2)O3)cc1	62	/	2	/	/	77*	9
Cc1ccc(-c2nc(C(=O)NCC3CCCO3)cc3c2[nH]c2ccccc23)cc1 (stereo not drawn)	46	53	49	0	43	73*	44*	Full FLuc ctr=66*
COc1ccccc1OCCN1CSC(=S)N(C)C1	?	9	-9	-51	16	52*	37	Full FLuc ctr=82*
COc1cccc(O)c1CN1CCC(C(=O)Nc2ccc(-c3cccc(C)c3)cc2)CC1	101*	54	/	-7	32	81*	40*	Full FLuc ctr=90*
CC(C)C[C@H](NC(=O)c1nc[nH]c1C(=O)NCCCCCNC(=O)OC(C)(C)C)C(=O)OC(C)(C)C	3	14	9	-7	9	0	/
Cc1ccc(S(=O)(=O)CC(CN2CCOCC2)N2CCOCC2)cc1 (stereo not drawn)	-7	-17	-3	-19	-4	-30	/
CN1CCN(c2cc(-c3ccccc3)nc3cc(-c4ccc(F)cc4)nn23)CC1	64	35	12	7	11	47	/
CCOC(=O)CSc1c(-c2ccc(Cl)cc2)[nH]c2ccccc12	-2	-20	-7	31	-5	7	/
O=c1c2ccccc2sn1-c1ccccc1	24	65*	26	-1	100*	76*	6
Cc1sc2nc(CSC(C)C(=O)N3CCOCC3)[nH]c(=O)c2c1C (stereo not drawn)	-1	-5	-7	12	-9	10	/
CCOc1ccc(S(=O)(=O)NCc2ccccn2)cc1NC(=O)c1ccccc1	51	24	/	4	-11	58*	75*	Full FLuc ctr=57*
CCOc1ccc(S(=O)(=O)N2CCC(C(=O)NCc3ccncc3)CC2)cc1	-7	4	1	-7	-5	8	/
COc1ccc(-c2cc(C(F)(F)F)c(C#N)c(SCC(=O)Nc3nc(C)co3)n2)cc1	/	-10	6	-22	-5	62*	23
CCCn1c2ccccc2c2cnn(CC(=O)N3CCN(C4CCCCC4)CC3)c(=O)c21	1	26	1	-3	-4	55*	30
CCC(=O)N1c2ccc(S(=O)(=O)N3CCN(c4cc(C)ccc4C)CC3)cc2CC1C (stereo not drawn)	4	46	0	14	21	19	/
Cc1nnsc1C(=O)N/N=C/c1ccc2ccccc2c1O	78*	55*	125*	-8	56*	63*	75*	Full FLuc ctr=30
CCOC(=O)c1c(CN(C)C)n(C)c2c(O)c(N=NC(N)=O)c3ccc(Br)cc3c12	-1	11	-6	71	20	77*	47*	Full FLuc ctr=28
CCOc1ccc(NS(=O)(=O)c2cc(NC(=O)c3cccc(C)c3)ccc2Cl)cc1	51	52	2	16	20	51*	46*	Full FLuc ctr=79*
O=C(O)C1CCN(C(=O)COc2ccc(Br)cc2)CC1	-8	-1	-3	8	-9	-25	/
CSc1cccc(N2CC(C(=O)Nc3ccccc3N3CCCC3)CC2=O)c1 (stereo not drawn)	-5	-5	-3	-14	5	15	/
COc1ccc(Cl)cc1NC(=O)C(OC)c1ccccc1 (stereo not drawn)	8	-2	2	-6	8	16	/
O=C(CCCN1C(=O)/C(=C/c2ccccc2OC(F)F)SC1=S)Nc1cccnc1	-13	/	-4	/	/	85*	59*	Full FLuc ctr=22
Cc1cccc(NCc2ccc(O)c3ncccc23)c1C	-6	15	8	104*	11	74*	73*	Full FLuc ctr=42*
CC(=O)N1CCN(S(=O)(=O)c2cccc(C(=O)NC3CC3)c2)CC1	-2	/	-2	/	/	26	/
SMILES	CSC inhib	T cruzi repl	Beta cell apopt	Calb FLC	SKKanGAS inh	Mdm2 MdmX PPI	Mdm2-MdmX conf	others
COC(=O)c1ccc2c(=O)n(Cc3ccco3)c(SCC(=O)Nc3ccc(C)c(Cl)c3)nc2c1	21	-23	39	-9	-2	68*	16
C=CCOC(=O)C1=C(C)NC(=O)NC1c1cc(Cl)cc(Cl)c1OC (stereo not drawn)	-1	8	/	10	-16	28	/
O=C(NNC(=O)c1ccc(Cl)nc1)c1ccncc1	/	/	3	/	/	9	/
CCN(CC)CCN(C(=O)c1ccc(Br)s1)c1nc2cc3c(cc2s1)OCO3	-5	29	-2	-5	-2	-5	/
COC(=O)C1=C(CN2CCc3ccccc32)NC(=O)NC1c1cc(C)ccc1C (stereo not drawn)	16	13	1	5	14	7	/
C/C(=C\C(=O)c1sccc1Cl)N(C)C	-6	-26	3	3	3	2	/
COc1cc(/C=C2\SC(=Nc3ccc(O)cc3)NC2=O)cc(OC)c1OC	60	34	11	1	-2	52*	65*	Full FLuc ctr=28
CC(C)(C)c1ccc(NC(=O)NC2CCCc3ccccc32)cc1 (stereo not drawn)	64	-4	21	-5	-1	70*	53*	Full FLuc ctr=70*
COc1cccc(NC(=O)Nc2nc(-c3ccc(OC)c(OC)c3)cs2)c1	104*	26	17	15	33	96*	98*	Full FLuc ctr=52*
O=[N+]([O-])c1ccc(N2CCN(S(=O)(=O)c3ccccc3)CC2)cc1NCc1cccnc1	/	20	3	-2	-11	31	/
O=[N+]([O-])c1cccc(/C=N/Nc2cc(N3CCOCC3)ncn2)c1	3	-4	-11	-3	-4	59*	33
Cc1cccc(NC(=O)c2nc[nH]c2C(=O)N[C@H](C)c2ccccc2)c1	?	/	2	/	/	57*	38	Full FLuc ctr=50*
COc1ccc(NC(=O)c2nnn(CC(=O)Nc3ccccc3OC)c2N)c(OC)c1	0	1	-2	-7	0	68*	-2
CCN(CC)c1ccc(C=Nc2ccc(N(C)C)cc2)c(O)c1	8	24	12	22	6	15	/
O=C(O)CCN1C(=O)/C(=C/c2cn(-c3ccccc3)nc2-c2cccs2)SC1=S	/	/	/	/	/	10	/
O=C(NC1CC(=O)N(c2ccccc2)C1)N1CCN(C(=O)c2ccco2)CC1 (stereo not drawn)	-3	0	-5	4	1	5	/
